The values below come from the M2OR odorant receptor database.

What all share (conditions): stereoisomer not certain
One assay relates to O5AN1 L289F. The method in brief:
(§1)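 Values were gathered from published papers (main text and supplementary material), with extra details requested from the original authors when needed, and checked for typos and inconsistencies. Each receptor–molecule pair is called responsive (active) if the original authors judged the measured signal statistically different from baseline, and non-responsive (inactive) otherwise. Assay methods varied by source, often transient mammalian cell-line luciferase assays. Recorded details include cell line, G-protein, co-transfected protein and tags.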

The next assay concerns O5AP2 A105T. The method in brief: as §1
The test system of another assay is O5AU1. The method in brief: as §1
The test system of the next assay is O5H14. The method in brief: as §1
Another assay has as its system O5H15 V108I S148T T167S. The method in brief: as §1
For the next assay, the system named is O6C65 T222A. The method, boiled down: as §1
The next assay concerns O6C70 L181P. The method, boiled down:
as §1

The next assay relates to O7E24 S193F P242S. The method, boiled down: as §1
The next assay has as its system O7E24. The method, boiled down:
as §1

Another assay deals with T1, O5AN1.
T1 sequence (whole entry): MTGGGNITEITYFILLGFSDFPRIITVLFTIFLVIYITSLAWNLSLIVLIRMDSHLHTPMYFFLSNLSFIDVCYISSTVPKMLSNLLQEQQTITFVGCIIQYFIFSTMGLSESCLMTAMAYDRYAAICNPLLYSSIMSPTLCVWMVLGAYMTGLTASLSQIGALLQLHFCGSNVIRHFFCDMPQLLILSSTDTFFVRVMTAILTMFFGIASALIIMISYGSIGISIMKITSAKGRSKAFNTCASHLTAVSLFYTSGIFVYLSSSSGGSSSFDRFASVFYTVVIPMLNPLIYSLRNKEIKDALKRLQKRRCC
The method in brief: as §1

Chain of O6C70 L181P (as listed by the source, stated change not applied): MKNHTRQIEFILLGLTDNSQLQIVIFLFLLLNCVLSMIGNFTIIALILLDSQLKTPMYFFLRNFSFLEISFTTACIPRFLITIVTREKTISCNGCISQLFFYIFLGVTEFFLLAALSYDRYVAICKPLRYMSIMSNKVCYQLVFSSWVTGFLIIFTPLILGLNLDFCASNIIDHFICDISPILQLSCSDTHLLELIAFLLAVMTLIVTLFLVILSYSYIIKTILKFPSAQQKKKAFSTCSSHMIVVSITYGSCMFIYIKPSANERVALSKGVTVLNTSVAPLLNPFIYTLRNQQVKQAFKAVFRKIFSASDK
Chain of O5AP2 A105T (as listed by the source, stated change not applied): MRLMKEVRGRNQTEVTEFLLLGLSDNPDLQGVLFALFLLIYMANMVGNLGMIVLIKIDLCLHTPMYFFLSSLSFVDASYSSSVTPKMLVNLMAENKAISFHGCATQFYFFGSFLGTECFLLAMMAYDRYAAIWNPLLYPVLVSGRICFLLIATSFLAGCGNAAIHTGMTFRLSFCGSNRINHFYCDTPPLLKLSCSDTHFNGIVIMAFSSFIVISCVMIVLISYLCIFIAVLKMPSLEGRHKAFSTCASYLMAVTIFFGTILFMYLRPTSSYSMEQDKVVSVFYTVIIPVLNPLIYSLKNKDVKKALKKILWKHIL
Chain of O5H14 (as listed by the source): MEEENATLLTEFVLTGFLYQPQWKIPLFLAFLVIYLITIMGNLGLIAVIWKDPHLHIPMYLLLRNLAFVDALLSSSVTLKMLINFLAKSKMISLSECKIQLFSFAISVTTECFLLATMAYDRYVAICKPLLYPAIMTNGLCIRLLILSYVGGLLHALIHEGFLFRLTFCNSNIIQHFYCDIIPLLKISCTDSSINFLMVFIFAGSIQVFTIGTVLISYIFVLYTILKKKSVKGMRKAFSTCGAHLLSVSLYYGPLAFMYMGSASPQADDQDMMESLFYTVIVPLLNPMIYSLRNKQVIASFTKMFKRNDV
Chain of O6C65 T222A (as listed by the source, stated change not applied): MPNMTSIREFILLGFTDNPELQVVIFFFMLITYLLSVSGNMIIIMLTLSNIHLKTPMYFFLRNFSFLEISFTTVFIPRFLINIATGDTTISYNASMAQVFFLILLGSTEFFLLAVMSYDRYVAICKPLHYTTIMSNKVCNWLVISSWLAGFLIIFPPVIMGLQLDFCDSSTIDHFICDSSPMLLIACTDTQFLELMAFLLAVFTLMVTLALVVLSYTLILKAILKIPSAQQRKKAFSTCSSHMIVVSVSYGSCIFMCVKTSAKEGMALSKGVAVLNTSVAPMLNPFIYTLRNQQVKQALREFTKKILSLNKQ
Chain of O5AN1 L289F (as listed by the source, stated change not applied): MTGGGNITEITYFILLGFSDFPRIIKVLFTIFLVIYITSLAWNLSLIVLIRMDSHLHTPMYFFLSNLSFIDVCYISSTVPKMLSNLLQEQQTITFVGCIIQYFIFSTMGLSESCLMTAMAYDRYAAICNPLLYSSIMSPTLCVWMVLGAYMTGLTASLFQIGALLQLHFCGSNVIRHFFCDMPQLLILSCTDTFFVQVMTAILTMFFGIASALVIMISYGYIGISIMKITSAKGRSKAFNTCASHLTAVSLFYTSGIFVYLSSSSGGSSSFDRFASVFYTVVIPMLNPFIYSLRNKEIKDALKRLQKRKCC
Chain of O5AU1 (as listed by the source): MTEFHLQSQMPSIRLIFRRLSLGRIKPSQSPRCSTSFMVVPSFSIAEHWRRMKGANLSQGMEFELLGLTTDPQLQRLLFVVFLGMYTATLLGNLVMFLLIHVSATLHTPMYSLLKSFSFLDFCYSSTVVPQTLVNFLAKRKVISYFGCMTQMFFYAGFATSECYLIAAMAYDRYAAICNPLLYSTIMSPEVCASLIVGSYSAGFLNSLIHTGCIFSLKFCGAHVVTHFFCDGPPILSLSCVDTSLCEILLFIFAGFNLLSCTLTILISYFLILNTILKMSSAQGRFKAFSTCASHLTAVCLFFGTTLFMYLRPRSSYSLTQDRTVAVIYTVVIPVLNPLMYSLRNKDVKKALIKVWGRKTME
Chain of O7E24 (as listed by the source): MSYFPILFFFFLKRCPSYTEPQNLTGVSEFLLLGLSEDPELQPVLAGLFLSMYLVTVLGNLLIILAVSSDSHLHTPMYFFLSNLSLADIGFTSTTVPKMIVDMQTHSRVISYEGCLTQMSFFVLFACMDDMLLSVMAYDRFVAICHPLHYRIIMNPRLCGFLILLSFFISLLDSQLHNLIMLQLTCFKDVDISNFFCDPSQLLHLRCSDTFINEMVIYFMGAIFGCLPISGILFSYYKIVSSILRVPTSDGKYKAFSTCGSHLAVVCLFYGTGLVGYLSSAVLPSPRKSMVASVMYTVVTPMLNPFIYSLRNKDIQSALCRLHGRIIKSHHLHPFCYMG

For the compound `C=CCOC(=O)Cc1ccccc1`, the “odorant receptor agonist call” value in the assay with O5AN1 L289F, with O5AP2 A105T, in the assay on O5AU1, in the assay with O5H14, in the assay with O5H15 V108I S148T T167S and in the assay on O6C65 T222A was “inactive” in each case. The “odorant receptor agonist call” value in the assay on O6C70 L181P, in the assay on O7E24 S193F P242S and in the assay with O7E24 was “inactive” throughout.

As for `CC(=O)c1cc(C(C)(C)C)cc2c1CCC2(C)C`, the “odorant receptor agonist call” value in the assay on O5AN1 is “inactive”.

Consider `Cc1c([N+](=O)[O-])c(C)c([N+](=O)[O-])c(C(C)(C)C)c1[N+](=O)[O-]`, for which, in the assay on O5AN1, the “odorant receptor agonist call” value was “active”.

As to `CC(=O)c1cc2c(cc1C)C(C)(C)C(C)CC2(C)C` (configuration not stated), the “odorant receptor agonist call” value in the assay with O5AN1 is “inactive”.
